Laboratory results published in ChEMBL document CHEMBL4043093, “2-Oxo-3, 4-dihydropyrimido[4, 5-d]pyrimidinyl derivatives as new irreversible pan fibroblast growth factor receptor (FGFR) inhibitors” (Eur J Med Chem, 2017).

What was measured:
[1] = biological target: Fibroblast growth factor receptor 1 (Homo sapiens, UniProt P11362); test: Inhibition of human recombinant His-tagged FGFR1 cytoplasmic domain (308 to 731 residues) expressed in baculovirus using Tyr-4 peptide after 1 hr by FRET-based Z'-Lyte assay
[2] = biological target: Cyclin-dependent kinase 18 (Homo sapiens) (UniProt Q07002); test: Inhibition of wild-type human full length PCTK3 (M3 to F474 residues) expressed in Escherichia coli BL21 assessed as residual activity at 1000 nM after 30 mins by Kinomescan method relative to control
In short: (§1)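 Single-concentration screen at 1 µM across a 456-kinase KINOMEscan panel. The read-out is Percent Control for each kinase.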

[3] = biological target: Homeodomain-interacting protein kinase 4 (Homo sapiens) (UniProt Q8NE63); test: Inhibition of wild-type human partial length HIPK4 (M1 to V384 residues) expressed in Escherichia coli BL21 assessed as residual activity at 1000 nM after 30 mins by Kinomescan method relative to control
[4] = biological target: Discoidin domain-containing receptor 2 (Homo sapiens) (UniProt Q16832); test: Inhibition of wild-type human partial length DDR2 (V555 to E855 residues) expressed in HEK293 cells assessed as residual activity at 1000 nM after 30 mins by Kinomescan method relative to control; assay type: cell-based
Chain of Discoidin domain-containing receptor 2 (Homo sapiens) (Q16832 whole entry, the tested form may be a part): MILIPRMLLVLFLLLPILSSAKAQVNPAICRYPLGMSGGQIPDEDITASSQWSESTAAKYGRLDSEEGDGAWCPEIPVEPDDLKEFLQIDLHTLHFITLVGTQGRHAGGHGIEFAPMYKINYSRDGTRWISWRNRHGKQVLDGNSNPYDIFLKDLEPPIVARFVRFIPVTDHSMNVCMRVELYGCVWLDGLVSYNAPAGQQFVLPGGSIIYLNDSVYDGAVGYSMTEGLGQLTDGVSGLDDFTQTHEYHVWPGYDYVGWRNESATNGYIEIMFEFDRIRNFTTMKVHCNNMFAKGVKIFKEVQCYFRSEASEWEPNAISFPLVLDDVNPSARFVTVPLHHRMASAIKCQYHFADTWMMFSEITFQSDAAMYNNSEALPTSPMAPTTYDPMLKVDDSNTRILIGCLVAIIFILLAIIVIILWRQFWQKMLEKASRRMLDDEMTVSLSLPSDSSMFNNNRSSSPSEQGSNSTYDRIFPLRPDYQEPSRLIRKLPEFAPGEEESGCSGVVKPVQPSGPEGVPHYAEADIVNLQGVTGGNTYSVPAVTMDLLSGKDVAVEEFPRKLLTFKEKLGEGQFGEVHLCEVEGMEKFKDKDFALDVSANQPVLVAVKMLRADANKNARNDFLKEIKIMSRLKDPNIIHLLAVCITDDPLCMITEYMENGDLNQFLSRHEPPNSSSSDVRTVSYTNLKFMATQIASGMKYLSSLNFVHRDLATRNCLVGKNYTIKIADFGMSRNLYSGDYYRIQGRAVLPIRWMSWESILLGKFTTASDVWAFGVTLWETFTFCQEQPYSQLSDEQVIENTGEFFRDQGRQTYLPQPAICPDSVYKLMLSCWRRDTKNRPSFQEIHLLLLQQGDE

NCI-H520 = test: Antiproliferative activity against human FGFR1-amplified NCI-H520 cells after 7 days by SRB assay; conditions: NCI-H520, 168 h
[5] = biological target: Serine/threonine-protein kinase PLK3 (Homo sapiens) (UniProt Q9H4B4); test: Inhibition of wild-type human partial length PLK3 (A42 to L334 residues) expressed in HEK293 cells assessed as residual activity at 1000 nM after 30 mins by Kinomescan method relative to control; assay type: cell-based
Chain of Serine/threonine-protein kinase PLK3 (Homo sapiens) (Q9H4B4 whole entry, looked up, the tested form may be a part): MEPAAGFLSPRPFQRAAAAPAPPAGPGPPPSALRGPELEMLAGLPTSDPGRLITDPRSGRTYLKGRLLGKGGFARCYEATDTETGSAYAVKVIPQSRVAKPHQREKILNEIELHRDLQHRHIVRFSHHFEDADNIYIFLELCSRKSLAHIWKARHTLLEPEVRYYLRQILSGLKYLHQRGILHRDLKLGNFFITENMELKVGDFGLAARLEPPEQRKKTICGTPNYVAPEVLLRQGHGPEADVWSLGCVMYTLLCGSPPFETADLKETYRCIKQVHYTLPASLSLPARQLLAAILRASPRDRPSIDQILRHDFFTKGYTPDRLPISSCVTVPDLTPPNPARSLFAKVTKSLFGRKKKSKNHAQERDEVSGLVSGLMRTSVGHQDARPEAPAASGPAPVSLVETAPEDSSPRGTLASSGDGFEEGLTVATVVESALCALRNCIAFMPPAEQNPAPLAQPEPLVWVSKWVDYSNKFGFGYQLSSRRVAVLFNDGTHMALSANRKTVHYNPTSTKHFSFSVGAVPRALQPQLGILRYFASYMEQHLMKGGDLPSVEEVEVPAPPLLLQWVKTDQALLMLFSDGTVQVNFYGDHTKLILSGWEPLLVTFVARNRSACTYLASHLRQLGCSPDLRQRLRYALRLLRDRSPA

[6] = biological target: Death-associated protein kinase 3 (Homo sapiens) (UniProt O43293); test: Inhibition of wild-type human partial length DAPK3 (M1 to A277 residues) expressed in Escherichia coli BL21 assessed as residual activity at 1000 nM after 30 mins by Kinomescan method relative to control
Chain of Death-associated protein kinase 3 (Homo sapiens) (O43293 whole entry, looked up, the tested form may be a part, canonical isoform): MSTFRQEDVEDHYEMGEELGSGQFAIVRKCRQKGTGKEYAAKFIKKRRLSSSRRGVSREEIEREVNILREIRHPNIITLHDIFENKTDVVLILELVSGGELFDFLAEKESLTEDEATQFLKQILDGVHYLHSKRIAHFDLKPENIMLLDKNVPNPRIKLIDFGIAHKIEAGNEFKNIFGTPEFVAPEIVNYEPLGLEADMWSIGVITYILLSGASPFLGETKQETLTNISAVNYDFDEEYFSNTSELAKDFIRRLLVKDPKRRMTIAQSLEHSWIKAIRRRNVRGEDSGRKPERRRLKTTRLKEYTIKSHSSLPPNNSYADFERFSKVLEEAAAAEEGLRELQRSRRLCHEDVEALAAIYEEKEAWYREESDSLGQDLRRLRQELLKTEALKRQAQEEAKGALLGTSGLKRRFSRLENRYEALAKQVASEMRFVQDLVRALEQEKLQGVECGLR

[7] = biological target: Phosphatidylinositol 4,5-bisphosphate 3-kinase catalytic subunit delta isoform (Homo sapiens) (UniProt O00329); test: Inhibition of wild-type human partial length PIK3CD (R108 to Q1044 residues) expressed in HEK293 cells assessed as residual activity at 1000 nM after 30 mins by Kinomescan method relative to control; assay type: cell-based
[8] = biological target: Vascular endothelial growth factor receptor 3 (Homo sapiens) (UniProt P35916); test: Inhibition of wild-type human partial length FLT4 (E821 to E1196 residues) expressed in Escherichia coli BL21 assessed as residual activity at 1000 nM after 30 mins by Kinomescan method relative to control
[9] = biological target: Serine/threonine-protein kinase TAO1 (Homo sapiens) (UniProt Q7L7X3); test: Inhibition of wild-type human partial length TAOK1 (M1 to A320 residues) expressed in HEK293 cells assessed as residual activity at 1000 nM after 30 mins by Kinomescan method relative to control; assay type: cell-based
[10] = biological target: Ribosomal protein S6 kinase alpha-4 (Homo sapiens) (UniProt O75676); test: Inhibition of wild-type human partial length C-terminal RPS6KA4 kinase domain 2 (M375 to T705 residues) expressed in HEK293 cells assessed as residual activity at 1000 nM after 30 mins by Kinomescan method relative to control; assay type: cell-based
[11] = biological target: Ephrin type-A receptor 6 (Homo sapiens) (UniProt Q9UF33); test: Inhibition of wild-type human partial length EPHA6 (Y700 to E1046 residues) expressed in Escherichia coli BL21 assessed as residual activity at 1000 nM after 30 mins by Kinomescan method relative to control
[12] = system: Tyrosine-protein kinase ABL1 (Homo sapiens), P00519 [T315I]; test: Inhibition of human phosphorylated ABL1 T315I mutant (S229 to K512 residues) expressed in HEK293 cells assessed as residual activity at 1000 nM after 30 mins by Kinomescan method relative to control; assay type: cell-based
In short: (§2)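 Single-point screen at a fixed 1 µM, run within a 456-kinase DiscoveRx KINOMEscan panel. Each kinase's read-out is Percent Control, i.e. signal relative to a control without compound. Hits were scored by a Percent Control < 35 cut-off, and an S(35) selectivity score was calculated across the non-mutant kinases.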

[13] = biological target: Inhibitor of nuclear factor kappa-B kinase subunit alpha (Homo sapiens) (UniProt O15111); test: Inhibition of wild-type human full length IKK-alpha (M1 to E745 residues) expressed in HEK293 cells assessed as residual activity at 1000 nM after 30 mins by Kinomescan method relative to control; assay type: cell-based; in short: as §1
[14] = biological target: Serine/threonine-protein kinase 38 (Homo sapiens) (UniProt Q15208); test: Inhibition of wild-type human partial length NDR1 (N33 to E449 residues) expressed in HEK293 cells assessed as residual activity at 1000 nM after 30 mins by Kinomescan method relative to control; assay type: cell-based
Chain of Serine/threonine-protein kinase 38 (Homo sapiens) (Q15208 2-465 limits assumed): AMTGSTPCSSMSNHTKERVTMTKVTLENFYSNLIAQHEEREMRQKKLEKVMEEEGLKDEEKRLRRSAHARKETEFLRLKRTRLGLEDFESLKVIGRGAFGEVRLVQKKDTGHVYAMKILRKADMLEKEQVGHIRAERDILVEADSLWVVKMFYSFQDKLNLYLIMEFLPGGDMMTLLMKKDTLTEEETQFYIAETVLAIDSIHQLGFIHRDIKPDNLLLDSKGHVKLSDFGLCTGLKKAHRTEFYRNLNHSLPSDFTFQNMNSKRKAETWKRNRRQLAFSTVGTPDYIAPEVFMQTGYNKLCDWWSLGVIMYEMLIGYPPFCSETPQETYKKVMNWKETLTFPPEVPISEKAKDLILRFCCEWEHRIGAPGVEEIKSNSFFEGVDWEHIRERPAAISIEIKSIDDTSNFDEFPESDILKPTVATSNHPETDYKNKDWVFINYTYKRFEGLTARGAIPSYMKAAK

[15] = biological target: Atypical kinase COQ8B, mitochondrial (Homo sapiens) (UniProt Q96D53); test: Inhibition of wild-type human full length ADCK4 (M1 to S544 residues) expressed in Escherichia coli BL21 assessed as residual activity at 1000 nM after 30 mins by Kinomescan method relative to control; in short: as §2
[16] = biological target: Serine/threonine-protein kinase ULK3 (Homo sapiens) (UniProt Q6PHR2); test: Inhibition of wild-type human partial length ULK3 (M1 to Q290 residues) expressed in HEK293 cells assessed as residual activity at 1000 nM after 30 mins by Kinomescan method relative to control; assay type: cell-based
[17] = biological target: Mitogen-activated protein kinase 4 (Homo sapiens) (UniProt P31152); test: Inhibition of wild-type human partial length ERK4 (M1 to L365 residues) expressed in Escherichia coli BL21 assessed as residual activity at 1000 nM after 30 mins by Kinomescan method relative to control
[18] = biological target: Tyrosine-protein kinase JAK1 (Homo sapiens) (UniProt P23458); test: Inhibition of wild-type human partial length JAK1 JH1 catalytic domain (V856 to K1154 residues) expressed in Escherichia coli BL21 assessed as residual activity at 1000 nM after 30 mins by Kinomescan method relative to control
Chain of Tyrosine-protein kinase JAK1 (Homo sapiens) (P23458 whole entry, the tested form may be a part): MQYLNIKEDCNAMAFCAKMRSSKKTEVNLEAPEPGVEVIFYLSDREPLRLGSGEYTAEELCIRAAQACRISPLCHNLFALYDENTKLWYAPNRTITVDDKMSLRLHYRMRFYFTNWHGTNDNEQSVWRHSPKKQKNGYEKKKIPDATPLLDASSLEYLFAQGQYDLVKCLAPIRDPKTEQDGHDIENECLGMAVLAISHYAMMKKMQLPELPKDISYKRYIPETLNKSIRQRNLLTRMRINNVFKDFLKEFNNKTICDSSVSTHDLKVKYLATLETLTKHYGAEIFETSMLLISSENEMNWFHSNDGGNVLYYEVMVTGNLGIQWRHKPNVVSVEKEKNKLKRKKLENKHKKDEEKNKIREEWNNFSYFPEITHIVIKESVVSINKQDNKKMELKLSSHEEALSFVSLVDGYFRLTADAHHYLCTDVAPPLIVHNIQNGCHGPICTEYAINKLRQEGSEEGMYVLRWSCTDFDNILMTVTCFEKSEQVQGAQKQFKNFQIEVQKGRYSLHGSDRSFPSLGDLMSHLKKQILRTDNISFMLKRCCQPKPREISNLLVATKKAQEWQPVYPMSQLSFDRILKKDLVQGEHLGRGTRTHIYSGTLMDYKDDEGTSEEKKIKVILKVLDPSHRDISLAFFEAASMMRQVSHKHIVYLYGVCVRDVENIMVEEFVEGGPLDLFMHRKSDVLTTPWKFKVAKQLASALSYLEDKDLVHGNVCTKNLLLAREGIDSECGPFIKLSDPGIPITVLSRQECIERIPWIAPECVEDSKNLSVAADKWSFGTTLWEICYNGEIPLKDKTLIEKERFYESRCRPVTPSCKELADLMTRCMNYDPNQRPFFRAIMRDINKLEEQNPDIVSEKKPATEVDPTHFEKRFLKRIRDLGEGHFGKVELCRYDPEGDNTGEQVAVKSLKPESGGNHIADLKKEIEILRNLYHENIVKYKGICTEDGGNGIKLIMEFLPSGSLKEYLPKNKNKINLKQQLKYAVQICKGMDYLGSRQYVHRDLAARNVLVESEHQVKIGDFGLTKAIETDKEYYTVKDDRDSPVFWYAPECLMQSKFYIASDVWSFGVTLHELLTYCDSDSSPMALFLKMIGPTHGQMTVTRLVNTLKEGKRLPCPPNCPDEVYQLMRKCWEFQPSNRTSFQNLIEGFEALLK

[19] = biological target: Mitogen-activated protein kinase 9 (Homo sapiens) (UniProt P45984); test: Inhibition of wild-type human full length JNK2 (M1 to Q382 residues) expressed in HEK293 cells assessed as residual activity at 1000 nM after 30 mins by Kinomescan method relative to control; assay type: cell-based; in short: as §1
[20] = biological target: Serine/threonine-protein kinase Chk1 (Homo sapiens) (UniProt O14757); test: Inhibition of wild-type human partial length CHEK1 (M1 to G289 residues) expressed in Escherichia coli BL21 assessed as residual activity at 1000 nM after 30 mins by Kinomescan method relative to control
Chain of Serine/threonine-protein kinase Chk1 (Homo sapiens) (O14757 whole entry, the tested form may be a part): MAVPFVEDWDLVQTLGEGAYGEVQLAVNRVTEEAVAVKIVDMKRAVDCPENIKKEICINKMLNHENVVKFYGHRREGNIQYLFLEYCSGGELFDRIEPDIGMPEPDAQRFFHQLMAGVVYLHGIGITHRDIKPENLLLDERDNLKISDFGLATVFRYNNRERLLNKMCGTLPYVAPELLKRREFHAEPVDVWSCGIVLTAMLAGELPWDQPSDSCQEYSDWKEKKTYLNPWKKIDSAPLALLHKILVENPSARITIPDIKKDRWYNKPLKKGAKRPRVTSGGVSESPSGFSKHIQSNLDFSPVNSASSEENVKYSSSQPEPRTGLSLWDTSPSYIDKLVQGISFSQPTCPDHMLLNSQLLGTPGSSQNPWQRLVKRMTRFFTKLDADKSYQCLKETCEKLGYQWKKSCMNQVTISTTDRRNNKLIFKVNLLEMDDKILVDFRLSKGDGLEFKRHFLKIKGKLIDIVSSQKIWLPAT

[21] = biological target: Serine/threonine-protein kinase/endoribonuclease IRE1 (Homo sapiens) (UniProt O75460); test: Inhibition of wild-type human partial length ERN1 (S551 to E852 residues) expressed in HEK293 cells assessed as residual activity at 1000 nM after 30 mins by Kinomescan method relative to control; assay type: cell-based
Chain of Serine/threonine-protein kinase/endoribonuclease IRE1 (Homo sapiens) (O75460 19-977 limits assumed): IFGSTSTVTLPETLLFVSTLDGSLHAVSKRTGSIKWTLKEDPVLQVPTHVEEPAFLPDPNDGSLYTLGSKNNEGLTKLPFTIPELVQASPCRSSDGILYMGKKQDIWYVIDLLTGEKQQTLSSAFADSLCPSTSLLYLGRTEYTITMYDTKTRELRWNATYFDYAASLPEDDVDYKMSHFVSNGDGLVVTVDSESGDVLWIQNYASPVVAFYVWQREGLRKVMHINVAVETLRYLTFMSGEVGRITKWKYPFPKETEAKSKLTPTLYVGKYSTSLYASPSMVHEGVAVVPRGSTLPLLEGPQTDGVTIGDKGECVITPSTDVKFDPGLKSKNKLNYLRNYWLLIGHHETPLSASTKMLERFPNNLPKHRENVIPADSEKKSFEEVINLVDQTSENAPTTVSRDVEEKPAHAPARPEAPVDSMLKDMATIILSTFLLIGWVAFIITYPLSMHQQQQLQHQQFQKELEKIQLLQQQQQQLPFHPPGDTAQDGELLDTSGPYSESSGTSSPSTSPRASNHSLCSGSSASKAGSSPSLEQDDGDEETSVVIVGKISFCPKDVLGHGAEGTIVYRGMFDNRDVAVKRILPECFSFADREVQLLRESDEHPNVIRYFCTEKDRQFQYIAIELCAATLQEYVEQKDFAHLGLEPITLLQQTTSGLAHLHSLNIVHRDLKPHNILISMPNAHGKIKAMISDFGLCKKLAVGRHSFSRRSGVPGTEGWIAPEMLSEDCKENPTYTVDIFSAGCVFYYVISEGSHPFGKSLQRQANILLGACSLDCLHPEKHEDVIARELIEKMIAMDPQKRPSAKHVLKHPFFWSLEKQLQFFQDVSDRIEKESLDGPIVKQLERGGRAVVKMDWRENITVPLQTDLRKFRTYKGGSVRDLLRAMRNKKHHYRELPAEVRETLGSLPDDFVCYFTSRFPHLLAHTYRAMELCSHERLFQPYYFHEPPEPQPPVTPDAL

Structure (SMILES): COc1cc(OC)c(Cl)c(N2Cc3cnc(Nc4ccc(F)cc4)nc3N(C3CCN(C(=O)/C=C/CN(C)C)CC3)C2=O)c1Cl
- IC50 [1]: 0.99 nM
- Activity [2]: 93%
- Activity [3]: 99%
- Activity [4]: 77%
- IC50 (NCI-H520): 8.69 nM
- Activity [5]: 99%
- Activity [6]: 100%
- Activity [7]: 93%
- Activity [8]: 2.7%
- Activity [9]: 13%
- Activity [10]: 93%
- Activity [11]: 100%
- Activity [12]: 97%
- Activity [13]: 95%
- Activity [14]: 100%
- Activity [15]: 94%
- Activity [16]: 99%
- Activity [17]: 94%
- Activity [18]: 93%
- Activity [19]: 92%
- Activity [20]: 100%
- Activity [21]: 100%
